Experimental data: ChEMBL document CHEMBL1144843, “Design and campaign synthesis of pyridine-based histone deacetylase inhibitors” (Bioorg Med Chem Lett, 2008)
In brackets after ≈: the same amount, converted by molar mass.

How the values were obtained:
[1] = target: Voltage-gated inwardly rectifying potassium channel KCNH2 (Homo sapiens, UniProt Q12809); assay: Inhibition of human ERG channel
[2] = Solubility at pH 7.4; format: physicochemical; conditions: buffer
[3] = Lipophilicity, log D at pH 7.4; format: physicochemical; conditions: buffer
HCT-116 = assay: Antiproliferative activity against human HCT116 cells after 72 hrs; format: functional, cell-based; conditions: HCT-116, 72 h
Summary of the method: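 HCT116 cells seeded at 1 × 10³ cells/well and left to adhere overnight, then exposed to inhibitors for 72 h. MTS tetrazolium dye added and incubated a further 3 h, with absorbance read at 490 nm.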

Histone deacetylase 1 = Histone deacetylase 1 (Homo sapiens, UniProt Q13547); assay: Inhibition of human HDAC1 expressed in Hi5 cells; parameters: species or system BTI-TN-5B1-4
Summary of the method: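 C-terminally FLAG-tagged HDAC1 purified on anti-FLAG M2 agarose. Development 30 min at ambient temperature, fluorescence read at ex 360/em 465 nm. IC50 taken from dose–response curves.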

[4] = Half life in rat at 5 umol/kg, iv; format: ADME, organism-based; conditions: in vivo
[5] = Volume of distribution at steady state in rat at 5 umol/kg, iv; format: ADME, organism-based; conditions: in vivo, read-out: Vdss
[6] = Half life in rat at 67.1 umol/kg, po; format: ADME, organism-based; conditions: in vivo
[7] = Clearance in rat at 5 umol/kg, iv; format: ADME, organism-based; conditions: in vivo
[8] = Half life in rat at 55.6 umol/kg, po; format: ADME, organism-based; conditions: in vivo
[9] = Half life in rat at 56.4 umol/kg, po; format: ADME, organism-based; conditions: in vivo
[10] = Clearance in rat at 2.5 umol/kg, iv; format: ADME, organism-based; conditions: in vivo
[11] = Volume of distribution at steady state in rat at 2.5 umol/kg, iv; format: ADME, organism-based; conditions: in vivo, read-out: Vdss
[12] = Half life in rat at 55 umol/kg, po; format: ADME, organism-based; conditions: in vivo
[13] = Half life in rat at 2.5 umol/kg, iv; format: ADME, organism-based; conditions: in vivo
[14] = Half life in rat at 65.2 umol/kg, po; format: ADME, organism-based; conditions: in vivo
[15] = Volume of distribution at steady state in Beagle dog at 0.8 umol/kg, iv; format: ADME, organism-based, Canis lupus familiaris; conditions: in vivo, read-out: Vdss
Plasma [16] = assay: Fraction unbound to rat plasma protein in mouse; format: ADME, cell-free
[17] = Half life in Beagle dog at 0.8 umol/kg, iv; format: ADME, organism-based, Canis lupus familiaris; conditions: in vivo
Plasma [18] = assay: Fraction unbound to […]; format: ADME, cell-free, Canis lupus familiaris
[19] = Half life in Beagle dog at 3 umol/kg, po; format: ADME, organism-based, Canis lupus familiaris; conditions: in vivo
[20] = Bioavailability in Beagle dog at 3 umol/kg, po; format: ADME, organism-based, Canis lupus familiaris; conditions: in vivo
[21] = Clearance in Beagle dog at 0.8 umol/kg, iv; format: ADME, organism-based, Canis lupus familiaris; conditions: in vivo
[22] = Half life in mouse at 65.2 umol/kg, po; format: ADME, organism-based; conditions: in vivo
Plasma [23] = assay: Fraction unbound to rat plasma protein in rat; format: ADME, cell-free
[24] = Half life in rat at 63.6 umol/kg, po; format: ADME, organism-based; conditions: in vivo
[25] = Half life in rat at 10 umol/kg, po; format: ADME, organism-based; conditions: in vivo
[26] = Half life in rat at 56.7 umol/kg, po; format: ADME, organism-based; conditions: in vivo

Chain of Voltage-gated inwardly rectifying potassium channel KCNH2 (Q12809 whole entry): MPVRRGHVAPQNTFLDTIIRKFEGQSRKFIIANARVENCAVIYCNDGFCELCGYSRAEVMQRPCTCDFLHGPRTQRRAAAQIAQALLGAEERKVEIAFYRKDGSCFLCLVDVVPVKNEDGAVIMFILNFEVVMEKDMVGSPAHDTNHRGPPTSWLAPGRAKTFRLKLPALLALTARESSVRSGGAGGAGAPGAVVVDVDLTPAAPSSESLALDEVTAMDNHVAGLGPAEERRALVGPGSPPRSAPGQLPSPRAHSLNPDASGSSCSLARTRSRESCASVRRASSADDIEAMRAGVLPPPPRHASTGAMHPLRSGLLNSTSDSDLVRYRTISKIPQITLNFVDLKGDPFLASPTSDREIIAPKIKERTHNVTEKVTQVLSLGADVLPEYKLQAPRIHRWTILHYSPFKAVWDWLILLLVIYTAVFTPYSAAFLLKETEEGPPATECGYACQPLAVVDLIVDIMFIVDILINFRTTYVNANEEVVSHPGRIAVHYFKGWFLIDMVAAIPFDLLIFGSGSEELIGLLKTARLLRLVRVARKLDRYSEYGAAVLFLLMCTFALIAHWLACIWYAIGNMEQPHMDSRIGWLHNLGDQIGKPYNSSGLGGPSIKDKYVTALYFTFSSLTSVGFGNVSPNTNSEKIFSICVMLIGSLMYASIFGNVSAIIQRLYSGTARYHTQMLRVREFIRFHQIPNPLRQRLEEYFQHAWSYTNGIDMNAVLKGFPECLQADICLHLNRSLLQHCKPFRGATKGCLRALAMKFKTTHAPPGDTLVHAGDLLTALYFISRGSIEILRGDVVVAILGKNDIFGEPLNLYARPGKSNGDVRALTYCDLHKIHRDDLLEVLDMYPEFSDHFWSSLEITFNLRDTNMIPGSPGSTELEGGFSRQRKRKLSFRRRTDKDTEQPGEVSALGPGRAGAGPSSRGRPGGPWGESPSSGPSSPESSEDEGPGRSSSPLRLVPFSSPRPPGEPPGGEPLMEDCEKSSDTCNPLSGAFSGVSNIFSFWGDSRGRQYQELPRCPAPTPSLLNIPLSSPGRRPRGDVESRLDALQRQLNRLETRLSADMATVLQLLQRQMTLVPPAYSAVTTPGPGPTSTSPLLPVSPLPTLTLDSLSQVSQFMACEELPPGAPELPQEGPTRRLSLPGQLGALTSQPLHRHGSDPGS
Chain of Histone deacetylase 1 (Q13547 whole entry): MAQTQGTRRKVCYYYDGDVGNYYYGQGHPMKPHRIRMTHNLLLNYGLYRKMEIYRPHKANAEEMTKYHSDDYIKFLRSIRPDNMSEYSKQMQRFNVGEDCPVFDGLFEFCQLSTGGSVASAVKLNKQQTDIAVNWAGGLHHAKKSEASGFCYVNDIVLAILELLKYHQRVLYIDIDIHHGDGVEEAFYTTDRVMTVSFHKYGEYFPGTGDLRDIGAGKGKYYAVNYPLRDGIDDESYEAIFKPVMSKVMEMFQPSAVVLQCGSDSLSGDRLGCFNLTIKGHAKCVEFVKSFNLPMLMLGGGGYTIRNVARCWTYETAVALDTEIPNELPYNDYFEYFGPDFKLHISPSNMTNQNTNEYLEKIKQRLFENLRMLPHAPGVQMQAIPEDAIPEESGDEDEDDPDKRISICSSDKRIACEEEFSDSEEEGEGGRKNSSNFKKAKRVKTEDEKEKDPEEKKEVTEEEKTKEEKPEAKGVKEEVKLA

SMILES	IC50 [1] [nM]	solubility [2] [µM]	logD [3]	IC50 (HCT-116) [nM]	IC50 (Histone deacetylase 1) [nM]	Vd [5] [L/kg]	clearance [7] [mL/min/kg]	also measured
CC(C)N1CCN(Cc2cnc(-c3ccc(C(=O)Nc4ccccc4N)cc3)c(Cl)c2)CC1	7080	> 1490	1.68	309	13.2	–	–	–
Cc1cc(CN2CCC2)cnc1-c1ccc(C(=O)Nc2ccccc2N)cc1	–	2240 (≈ 834 µg/mL)	1.18	309	21.4	6.9	30.2	half-life [4]: 3 h; half-life [6]: 5.5 h
CCN1CCN(Cc2cnc(-c3ccc(C(=O)Nc4ccccc4N)cc3)c(Cl)c2)CC1	8320	–	1.81	339	16.2	–	–	half-life [8]: 4.4 h
Cc1cc(CN2CCN(C(C)C)CC2)cnc1-c1ccc(C(=O)Nc2ccccc2N)cc1	–	> 2620	1.44	240	–	–	–	half-life [9]: 3.4 h
CC(C)N1CCN(Cc2cnc(-c3ccc(C(=O)Nc4ccccc4N)cc3)c(C#N)c2)CC1	19100	1380 (≈ 630 µg/mL)	1.28	141	10.5	–	–	clearance [10]: 44 mL/min/kg; Vd [11]: 5.1 L/kg; half-life [12]: 4.3 h; half-life [13]: 2 h
N#Cc1cc(CN2CCC2)cnc1-c1ccc(C(=O)Nc2ccccc2N)cc1	> 25100	746 (≈ 286 µg/mL)	1.22	138	9.77	5.4	19.6	half-life [14]: 5.5 h; half-life [4]: 3.8 h; Vd [15]: 2.32 L/kg; fu (Plasma [16]): 54%; half-life [17]: 1.9 h; fu (Plasma [18]): 48%; half-life [19]: 2.1 h; bioavailability [20]: 13%; clearance [21]: 30 mL/min/kg; half-life [22]: 3 h; fu (Plasma [23]): 53%
CC(C)N1CCN(Cc2cnc(-c3ccc(C(=O)Nc4ccccc4N)cc3)c(F)c2)CC1	> 31600	> 2160	1.6	646	33.1	–	–	–
Nc1ccccc1NC(=O)c1ccc(-c2ncc(CN3CCC3)cc2Cl)cc1	22400	1340 (≈ 526 µg/mL)	–	302	18.6	–	–	half-life [24]: 5.2 h
CCN1CCN(Cc2cnc(-c3ccc(C(=O)Nc4ccccc4N)cc3)c(F)c2)CC1	> 31600	> 2420	–	437	38	–	–	–
Nc1ccccc1NC(=O)c1ccc(-c2ncc(CN3CCC3)cc2F)cc1	> 25100	841 (≈ 317 µg/mL)	1.69	372	50.1	6.3	34	half-life [25]: 5.4 h; half-life [4]: 3.6 h
N#Cc1cccnc1-c1ccc(C(=O)Nc2ccccc2N)cc1	> 31600	35 (≈ 11 µg/mL)	1.58	288	12.3	1	56.1	–
CCN1CCN(Cc2cnc(-c3ccc(C(=O)Nc4ccccc4N)cc3)c(C)c2)CC1	> 25100	> 2350	1.2	229	18.6	–	–	–
CCN1CCN(Cc2cnc(-c3ccc(C(=O)Nc4ccccc4N)cc3)c(C#N)c2)CC1	> 25100	> 1940	1.14	138	9.77	–	–	clearance [10]: 47.5 mL/min/kg; half-life [26]: 3.2 h; Vd [11]: 3.6 L/kg; half-life [13]: 1.1 h
